# Experimental data: ChEMBL document CHEMBL1208669, “Synthesis of 2-(pyrimidin-2-yl)-1-phenyl-2,3,4,9-tetrahydro-1H-beta-carbolines as antileishmanial agents” (Eur J Med Chem, 2010)
# The source made the active and inactive calls. No cut-off for these calls is given here.
# Assays:
# [1] = system: Leishmania donovani; test: Antileishmanial activity against promastigotes of Leishmania donovani MHOM/IN/80/Dd8 after 72 hrs by luciferase reporter gene assay relative to control; assay type: functional
# In short: (§1)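 Dd8 promastigotes transfected with firefly luciferase were kept in medium 199 + 10% FCS with antibiotics under G418. Late-log cells were incubated 72 h with serial drug dilutions, with parallel DMSO dilutions as controls. An aliquot was mixed 1:1 with Steady Glo and luminescence read as RLU. % inhibition = (N − n) × 100/N versus untreated control RLU; tested as serial dilutions or single concentration.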
# [2] = system: Leishmania donovani; test: Antileishmanial activity against amastigote of Leishmania donovani MHOM/IN/80/Dd8 infected in mouse J774A1 cells after 72 hrs by luciferase reporter gene assay; assay type: functional, organism-based; settings: MHOM/IN/80/Dd8, J774.A1, 72 h
# In short: (§2)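 J774A.1 macrophages were seeded at 1.5 × 10⁴ cells/well in RPMI-1640 + 10% FCS, 37 °C, CO₂, for 24 h. They were then infected with stationary-phase luciferase-transfected Dd8 promastigotes (2.25 × 10⁵/well), which transform to amastigotes. Compounds (0.25–10 range) were added in fresh medium for 72 h. Medium was removed, PBS and Steady Glo added, and luminescence read. Inhibition vs untreated controls; IC50 by logit regression.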
# [3] = Cytotoxicity against mouse J774A1 cells after 72 hrs by MTT assay; assay type: cell-based, J774.A1
# In short: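 J774A.1 cells were grown in RPMI + 10% FCS with gentamycin. Exponential cells (1 × 10⁴/well) were exposed to a range of drug concentrations (DMSO stocks diluted in complete medium) for 72 h at 37 °C in humidified CO₂/air. MTT was added, formazan dissolved in DMSO after 15 min shaking, and absorbance read at 544 nm. CC50 is the 50% viability reduction versus medium-only cells.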
# [4] = (§3) Selectivity index, ratio of CC50 for mouse J774A1 cells to IC50 for amastigote of Leishmania donovani MHOM/IN/80/Dd8; assay type: functional, J774.A1
# In short: (§4)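 Ratio of CC50 (J774A.1 MTT, 72 h) to IC50 against intracellular amastigotes in J774A.1 macrophages (luciferase read-out, 72 h).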
# [5] = system: DU-145; test: Cytotoxicity against human DU145 cells up to 50 ug/ml by MTT assay; assay type: functional, cell-based
# [6] = system: MCF7; test: Cytotoxicity against human MCF7 cells up to 50 ug/ml by MTT assay; assay type: functional, cell-based
# [7] = system: KB; test: Cytotoxicity against human KB cells up to 50 ug/ml by MTT assay; assay type: functional, cell-based
# [8] = system: C-33-A; test: Cytotoxicity against human C33A cells up to 50 ug/ml by MTT assay; assay type: functional, cell-based
# [9] = system: Vero; test: Cytotoxicity against african green monkey Vero cells up to 50 ug/ml by MTT assay; assay type: cell-based; settings: chlorocebus sabaeus
# [10] = system: DU-145; test: Cytotoxicity against human DU145 cells by MTT assay; assay type: functional, cell-based
# [11] = system: MCF7; test: Cytotoxicity against human MCF7 cells by MTT assay; assay type: functional, cell-based
# [12] = system: KB; test: Cytotoxicity against human KB cells by MTT assay; assay type: functional, cell-based
# [13] = system: C-33-A; test: Cytotoxicity against human C33A cells by MTT assay; assay type: functional, cell-based
# [14] = system: Vero; test: Cytotoxicity against african green monkey Vero cells by MTT assay; assay type: cell-based; settings: chlorocebus sabaeus
# [15] = system: Leishmania donovani; test: Antileishmanial activity against amastigote of Leishmania donovani MHOM/IN/80/Dd8 infected in mouse J774A1 cells at 0.25 to 10 ug/ml after 72 hrs by luciferase reporter gene assay; assay type: functional, organism-based; settings: j774.a1; in short: as §2
# [16] = system: Leishmania donovani; test: Antileishmanial activity against Leishmania donovani; assay type: functional, organism-based
# [17] = system: J774.A1; test: as §3; assay type: functional; in short: as §4
# [18] = system: Leishmania donovani; test: Antileishmanial activity against promastigotes of Leishmania donovani MHOM/IN/80/Dd8 at 500 ug/ml after 72 hrs by luciferase reporter gene assay relative to control; assay type: functional, organism-based; in short: as §1
Compound,IC50 ([2]; read-out: IC50) [µg/mL],IC50 [15],IC50 [2] [µg/mL],IC50 [16] [µg/mL],inhibition (INH) [1] [%],CC50 at 72 h ([3]; read-out: CC50) [µg/mL],Ratio CC50/IC50 [4],Activity [5],Activity [6],Activity [7],Activity [8],Activity [9],IC50 [10] [µg/mL],IC50 [11] [µg/mL],IC50 [12] [µg/mL],IC50 [13] [µg/mL],IC50 [14] [µg/mL],CC50 at 72 h [3] [µg/mL],Ratio CC50/IC50 [17],inhibition [18] [%]
CN1CCN(c2cc(N3CCN(C)CC3)nc(N3CCc4c([nH]c5ccccc45)C3c3ccc4c(c3)OCO4)n2)CC1 (racemic),0.49,–,–,–,99.96,2.8,5.71,–,–,–,–,–,1.5,1.2,2,1.1,2.6,–,–,–
CCc1ccc(C2c3[nH]c4ccccc4c3CCN2c2nc(Cl)cc(Cl)n2)cc1 (racemic),–,–,4.46,–,60.24,–,6.87,–,–,–,–,–,23,32.4,22.8,19.8,37.8,30.7,–,–
Clc1cc(Cl)nc(NCCc2c[nH]c3ccccc23)n1,7.34,–,–,–,99.78,20.6,2.8,inactive,inactive,inactive,inactive,Non-toxic,–,–,–,–,–,–,–,–
COc1ccc(C2c3[nH]c4ccccc4c3CCN2c2nc(N3CCOCC3)cc(N3CCOCC3)n2)cc1 (racemic),4.48,–,–,–,97.25,67.7,15.1,–,–,–,–,–,4.5,3.9,5.1,2.5,7.8,–,–,–
c1ccc2c(CCNc3nc(N4CCOCC4)cc(N4CCOCC4)n3)c[nH]c2c1,3.05,–,–,–,99.72,19.4,6.34,–,–,–,–,Non-toxic,–,–,–,–,–,–,–,–
N=C(N)c1ccc(OCCCCCOc2ccc(C(=N)N)cc2)cc1 [PENTAMIDINE],–,–,–,–,100,25.1,–,–,–,–,–,–,–,–,–,–,–,–,–,–
Clc1cc(Cl)nc(N2CCc3c([nH]c4ccccc34)C2c2cccc(Br)c2)n1 (racemic),7.79,–,–,–,79.65,14,1.81,–,–,–,–,–,15.8,23.4,15.6,21.7,24.3,–,–,–
C=CC1CN2CCc3c([nH]c4ccccc34)[C@@H]2C[C@@H]1[C@@H](C(=O)OC)[C@H]1NCCc2c1[nH]c1ccccc21 (stereo partly specified) [BUCHTIENINE],–,–,–,> 0.3,–,–,–,–,–,–,–,–,–,–,–,–,–,–,–,–
CCN1CCN(c2cc(N3CCN(CC)CC3)nc(N3CCc4c([nH]c5ccccc45)C3c3ccc4c(c3)OCO4)n2)CC1 (racemic),0.48,–,–,–,99.94,2.5,5.2,–,–,–,–,–,6.2,3.6,4.5,4.1,5.9,–,–,–
COc1ccc(C2c3[nH]c4ccccc4c3CCN2c2nc(N3CCOCC3)cc(N3CCOCC3)n2)cc1OC (racemic),–,Not Active,–,–,85.31,–,–,inactive,inactive,inactive,inactive,Non-toxic,–,–,–,–,–,–,–,–
sodiumstilbogluconate,–,–,–,–,–,–,–,–,–,–,–,–,–,–,–,–,–,–,6.38,40
Clc1cc(Cl)nc(N2CCc3c([nH]c4ccccc34)C2c2ccc(OCc3ccccc3)cc2)n1 (racemic),–,Not Active,–,–,36.85,–,–,inactive,inactive,inactive,inactive,Non-toxic,–,–,–,–,–,–,–,–
Clc1cc(Cl)nc(N2CCc3c([nH]c4ccccc34)C2c2ccc3c(c2)OCO3)n1 (racemic),–,Not Active,–,–,33.57,–,–,–,–,–,–,–,8.9,4.3,3.9,3.3,8.2,–,–,–
CN1CCN(c2cc(N3CCN(C)CC3)nc(NCCc3c[nH]c4ccccc34)n2)CC1,1.74,–,–,–,100,18.4,10.55,–,–,–,–,–,21.3,35.2,33.4,26,29.7,–,–,–
Cc1ccc(C2c3[nH]c4ccccc4c3CCN2c2nc(Cl)cc(Cl)n2)cc1 (racemic),–,–,6,–,84.15,–,4.09,–,–,–,–,–,20.2,28,21.6,24.9,33.7,24.6,–,–

# More lines, main results first:
IC50 ([2]; read-out: IC50) [µg/mL],IC50 [15],IC50 [2] [µg/mL],IC50 [16] [µg/mL],Compound,inhibition (INH) [1] [%],CC50 at 72 h ([3]; read-out: CC50) [µg/mL],Ratio CC50/IC50 [4],Activity [5],Activity [6],Activity [7],Activity [8],Activity [9],IC50 [10] [µg/mL],IC50 [11] [µg/mL],IC50 [12] [µg/mL],IC50 [13] [µg/mL],IC50 [14] [µg/mL],CC50 at 72 h [3] [µg/mL],Ratio CC50/IC50 [17],inhibition [18] [%]
1.93,–,–,–,COc1ccc(C2c3[nH]c4ccccc4c3CCN2c2nc(Cl)cc(Cl)n2)cc1OC (racemic),93.06,29.8,15.43,inactive,inactive,inactive,inactive,Non-toxic,–,–,–,–,–,–,–,–
3.57,–,–,–,COc1ccc(C2c3[nH]c4ccccc4c3CCN2c2nc(Cl)cc(Cl)n2)cc1 (racemic),81.68,–,–,–,–,–,–,–,10.1,5.2,4.5,4.2,9.8,–,–,–
–,Not Active,–,–,COc1ccc(OC)c(C2c3[nH]c4ccccc4c3CCN2c2nc(Cl)cc(Cl)n2)c1 (racemic),85.34,–,–,inactive,inactive,inactive,inactive,Non-toxic,–,–,–,–,–,–,–,–
–,Not Active,–,–,COc1ccc(C2c3[nH]c4ccccc4c3CCN2c2nc(Cl)cc(Cl)n2)c(OC)c1 (racemic),54.14,–,–,inactive,inactive,inactive,inactive,Non-toxic,–,–,–,–,–,–,–,–
–,Not Active,–,–,COc1cccc(C2c3[nH]c4ccccc4c3CCN2c2nc(Cl)cc(Cl)n2)c1 (racemic),44.33,–,–,inactive,inactive,inactive,inactive,Non-toxic,–,–,–,–,–,–,–,–
3.81,–,–,–,COc1cc(C2c3[nH]c4ccccc4c3CCN2c2nc(Cl)cc(Cl)n2)cc(OC)c1OC (racemic),81.68,–,–,inactive,inactive,inactive,inactive,Non-toxic,–,–,–,–,–,–,–,–
–,Not Active,–,–,COc1ccccc1C1c2[nH]c3ccccc3c2CCN1c1nc(Cl)cc(Cl)n1 (racemic),38.79,–,–,inactive,inactive,inactive,inactive,Non-toxic,–,–,–,–,–,–,–,–
–,Not Active,–,–,COc1cc(OC)cc(C2c3[nH]c4ccccc4c3CCN2c2nc(Cl)cc(Cl)n2)c1 (racemic),90.57,–,–,inactive,inactive,inactive,inactive,Non-toxic,–,–,–,–,–,–,–,–
